Most compounds without a hit are left out; they make up all but 4.9% or so of the library.
STAT1 activator: increases IFN-gamma driven STAT1 reporter signal | NIH 3T3 STAT1-luciferase reporter, luminescence; 100% = IFN-gamma alone, no compound | activation (% of control), % at 5.5 µM | 200,000 compounds, 2.6% hits;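 active = activation above the screen-wide mean activation plus 3 SD, cut at about 130% in these data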;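 note: raw ratio to IFN-gamma control signal so 100% means no change and 0% no light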
STAT1 inh: inhibitors of IFN-gamma induced STAT1 signaling; inhibition, % at 5.5 µM; AID 920; 200,000 compounds, 0.35% hits; NIH 3T3 STAT1-luciferase reporter, luminescence;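 active = inhibition above a set limit, the mean inhibition across all tested compounds plus 3 SD, cut at about 34% in these data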;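 note: 0% = IFN-gamma with DMSO and 100% = IFN-gamma with 300 µM nifuroxazide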
STAT3 blocker: reduces IL-6 driven STAT3 reporter signal. U3A cells, IL-6 STAT3-luciferase reporter, luminescence; host cell line lacks STAT1. AID 862. inhibition, % at 5.5 µM. 190,000 compounds, 0.89% hits;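 active = inhibition above the mean inhibition across all screened compounds plus 3 SD, cut at about 44% in these data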;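 note: 0% = DMSO only wells and 100% = 100 µM nifuroxazide control wells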
STAT3 activator: increases IL-6 driven STAT3 reporter signal. activation (% of control), % at 5.6 µM. U3A cells, IL-6 STAT3-luciferase reporter, luminescence; 100% = signal with IL-6 EC80 alone. 190,000 compounds, 0.91% hits;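 active = activation above the screen-wide mean of compound activation plus 3 SD, cut at about 130% in these data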;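 note: 0% = background luminescence of wells with medium and substrate only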
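Material: STAT3-luciferase reporter U3A cells. Controls: IL-6-treated wells, 100% activation. Read-out: % activation versus median of IL-6-stimulated wells. Probe or stimulus: IL-6 stimulus at 33 ng/mL final. Timing: compound 1 h, then IL-6 6 h at 37 °C. Signal: reporter luminescence signal.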
FLuc stim CS: firefly luciferase counter-screen for stimulation assays | activation factor at 10 µM | ATPlite luciferase biochemical, luminescence, 10 min; 0 = ATP-free wells, 1 = DMSO control | P08659 | 200,000 tested, under 10 active | AID 1027;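 active = luciferase activation factor, scaled between plate controls, of at least 2 with compound at 10 µM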
Target sequence (P08659 whole entry, looked up): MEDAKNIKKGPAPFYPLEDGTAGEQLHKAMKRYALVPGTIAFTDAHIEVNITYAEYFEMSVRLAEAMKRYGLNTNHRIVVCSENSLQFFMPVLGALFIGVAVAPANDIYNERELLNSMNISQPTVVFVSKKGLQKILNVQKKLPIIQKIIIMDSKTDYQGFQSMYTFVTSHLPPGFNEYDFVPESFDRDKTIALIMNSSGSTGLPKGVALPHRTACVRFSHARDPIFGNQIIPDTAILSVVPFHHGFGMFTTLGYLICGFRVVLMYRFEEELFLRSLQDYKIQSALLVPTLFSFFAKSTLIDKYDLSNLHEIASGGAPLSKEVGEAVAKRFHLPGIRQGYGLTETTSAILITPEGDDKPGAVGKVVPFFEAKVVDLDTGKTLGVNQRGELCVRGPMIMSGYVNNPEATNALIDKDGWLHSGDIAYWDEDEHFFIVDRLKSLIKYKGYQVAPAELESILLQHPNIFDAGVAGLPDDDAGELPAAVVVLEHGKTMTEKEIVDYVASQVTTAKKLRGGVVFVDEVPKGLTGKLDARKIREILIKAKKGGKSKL
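System: cell-free luciferase reagent; medium: PBS as buffer for the ATP substrate; doses: test compounds dosed from 2 mM stocks in 100% DMSO; incubation: 10 min, room temperature; measured by: luminescence from luciferase reaction; read-out: luciferase activation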
FLuc inhib CS: inhibits firefly luciferase, flagging false hits in luciferase inhibition screens. AID 1006. 200,000 compounds, 1.5% hits. inhibition, % at 10 µM. ATPLite firefly luciferase biochemical luminescence, 10 min. P08659;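 active = inhibition above about 50% when tested at 10 µM, limit read from the data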
Active calls of the source: *.

Screening Cc1cc2nc3c(c(=O)n2[nH]1)CCCC3 returned STAT1 activator 101, STAT1 inh -1, STAT3 blocker 4, STAT3 activator 100, FLuc stim CS 1.1 and FLuc inhib CS -6.
CCc1cccc2c(C(=O)COC(=O)c3ccccc3)c[nH]c12 was read as STAT1 activator 143*, STAT1 inh -48, STAT3 blocker -12, STAT3 activator 112, FLuc stim CS 1 and FLuc inhib CS 1.
`Cc1c(NS(=O)(=O)c2ccc(C(=O)NCc3ccccc3)cc2)c(=O)n(-c2ccccc2)n1C` gave STAT1 activator 101, STAT1 inh -3, STAT3 blocker 6, STAT3 activator 102, FLuc stim CS 1.1 and FLuc inhib CS -6.
`Nc1nc2ccccc2n1C(=O)CCc1ccccc1` gave STAT1 activator 136*, STAT1 inh -40, STAT3 blocker 10, STAT3 activator 94, FLuc stim CS 0.8 and FLuc inhib CS 17.
`CCOC(=O)c1c(N)sc(C(N)=O)c1C` gave STAT1 activator 98, STAT1 inh 4, STAT3 blocker 32, STAT3 activator 78, FLuc stim CS 1 and FLuc inhib CS -3.
For O=C(c1ccco1)N1CCn2c1nc1ccccc12 the results were STAT1 activator 125, STAT1 inh -27, STAT3 blocker -15, STAT3 activator 117, FLuc stim CS 0.8 and FLuc inhib CS 24.
`COCn1c(-c2ccc(OC)cc2)nc2ccccc21` gave STAT1 activator 129*, STAT1 inh -34, STAT3 blocker 6, STAT3 activator 97, FLuc stim CS 0.2 and FLuc inhib CS 76*.
COc1ccc(-n2c(C)cc(/C=C3\C(=O)NN(c4ccccc4)C3=O)c2C)cc1 was read as STAT1 activator 104, STAT1 inh -4, STAT3 blocker -10, STAT3 activator 109, FLuc stim CS 0.4 and FLuc inhib CS 55*.
CC(=O)N1N=C(c2ccc(C)cc2)OC1c1ccc(C)cc1 (stereo not drawn) was read as STAT1 activator 122, STAT1 inh -24, STAT3 blocker -14, STAT3 activator 116, FLuc stim CS 1 and FLuc inhib CS -4.
COCCCn1cnc2oc3nc4ccccc4nc3c2c1=O was read as STAT1 activator 141*, STAT1 inh -45, STAT3 blocker 12, STAT3 activator 93, FLuc stim CS 0.9 and FLuc inhib CS 12.
Screening COc1ccc(-c2cc(C(=O)N/N=C/c3sccc3C)c3ccccc3n2)c(OC)c1 returned STAT1 activator 107, STAT1 inh -8, STAT3 blocker -44, STAT3 activator 135*, FLuc stim CS 1.1 and FLuc inhib CS -7.
Screening CCc1cccc(Nc2cc(C)nc3ncnn23)c1 returned STAT1 activator 104, STAT1 inh -5, STAT3 blocker -4, STAT3 activator 103, FLuc stim CS 1.1 and FLuc inhib CS -12.
Screening CN1C(=O)CC(C(=O)O)SC1=Nc1cc(Cl)cc(Cl)c1 (stereo not drawn) returned STAT1 activator 98, STAT1 inh 5, STAT3 blocker -8, STAT3 activator 105, FLuc stim CS 1 and FLuc inhib CS -2.
For CC(C)Oc1ccc(-c2cc(C(=O)NCCN3CCOCC3)c3ccccc3n2)cc1 the results were STAT1 activator 124, STAT1 inh -26, STAT3 blocker -30, STAT3 activator 130, FLuc stim CS 0.3 and FLuc inhib CS 65*.
For Cc1noc(NS(=O)(=O)c2ccc(N/C=C/C(=O)c3ccc4c(c3)OCO4)cc2)c1C the results were STAT1 activator 116, STAT1 inh -17, STAT3 blocker -6, STAT3 activator 113, FLuc stim CS 0.7 and FLuc inhib CS 31.
`Cc1cccc2[nH]c(-c3ccc(NC(=O)c4ccco4)cc3)nc12` gave STAT1 activator 130*, STAT1 inh -33, STAT3 blocker 4, STAT3 activator 101, FLuc stim CS 0.8 and FLuc inhib CS 23.
Screening O=C(NCc1cccnc1)c1ccc([N+](=O)[O-])o1 returned STAT1 activator 103, STAT1 inh -5, STAT3 blocker 6, STAT3 activator 97, FLuc stim CS 1 and FLuc inhib CS -4.
CCOC(=O)c1ccc(NC(=O)CSC(=S)N2CCOCC2)cc1 was read as STAT1 activator 94, STAT1 inh 5, STAT3 blocker 9, STAT3 activator 94, FLuc stim CS 1.1 and FLuc inhib CS -8.

High-throughput results as filed in PubChem BioAssay.
